Data reported in ChEMBL document CHEMBL3822424, “Design and synthesis of 1H-pyrazolo[3,4-c]pyridine derivatives as a novel structural class of potent GPR119 agonists” (Bioorg Med Chem Lett, 2016).
Converted amounts (≈) assume the structure as drawn.

How the values were obtained:
[1] = molecular target: T1, Glucose-dependent insulinotropic receptor (Homo sapiens, UniProt Q8TDV5); assay: Agonist activity at human GPR119 expressed in Flp-In-T-Rex-HEK293 cells after 30 mins by cAMP accumulation assay; format: functional, cell-based
T1 sequence (Q8TDV5 whole entry): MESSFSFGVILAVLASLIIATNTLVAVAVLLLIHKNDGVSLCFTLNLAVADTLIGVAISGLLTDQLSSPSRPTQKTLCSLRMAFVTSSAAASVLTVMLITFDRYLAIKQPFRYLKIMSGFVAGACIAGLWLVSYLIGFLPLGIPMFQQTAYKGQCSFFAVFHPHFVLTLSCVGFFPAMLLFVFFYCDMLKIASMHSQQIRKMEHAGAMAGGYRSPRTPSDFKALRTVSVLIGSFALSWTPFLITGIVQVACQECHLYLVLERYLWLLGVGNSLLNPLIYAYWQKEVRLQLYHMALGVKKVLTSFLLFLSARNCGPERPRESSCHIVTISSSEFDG
In short: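 Flp-In-T-Rex-HEK293 cells overexpressing human GPR119, induced with tetracycline for 24 h, plated at 5000 cells/well in D-MEM assay buffer with 1 mM IBMX and 0.01% BSA. Cells exposed to compound for 30 min at 37 °C. cAMP read by HTRF kit (HiRange). Response = stimulated minus basal cAMP. EC50 = concentration giving 50% of maximal response.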

[2] = Drug metabolism in human liver microsomes after 15 mins; format: ADME; conditions: read-out: Drug metabolism
In short: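 Compound incubated 15 min with human liver microsomes at 1 mg protein/mL; result expressed as percent metabolized.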

[3] = Thermodynamic solubility of the compound in phosphate buffer at pH 6.8; format: physicochemical; conditions: read-out: Therm_solubility
In short: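 Thermodynamic solubility measured in pH 6.8 phosphate buffer.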

[4] = Half life in Sprague-Dawley rat at 3 mg/kg, iv; format: ADME, organism-based; conditions: in vivo
[5] = Oral bioavailability in Sprague-Dawley rat at 10 mg/kg; format: ADME, organism-based; conditions: in vivo
[6] = Permeability of the compound at pH 6.2 by PAMPA; format: ADME; conditions: read-out: permeability
[7] = AUC (0 to infinity) in Sprague-Dawley rat at 10 mg/kg, po; format: ADME, organism-based; parameters: dose 10 mg/kg, time infinity, route oral; conditions: in vivo
[8] = Clearance in Sprague-Dawley rat at 3 mg/kg, iv; format: ADME, organism-based; conditions: in vivo
[9] = Volume of distribution at steady state in Sprague-Dawley rat at 3 mg/kg, iv; format: ADME, organism-based; conditions: in vivo, read-out: Vdss

SMILES | EC50 [1] | metabolised at 0.25 h [2] | also measured
CC(C)OC(=O)N1CCC(n2ncc3cc(-c4ccc(S(C)(=O)=O)nc4)ncc32)CC1 | 197 nM | – | –
CC(C)(C)OC(=O)N1CCC(n2nnc3cc(-c4ccc(S(C)(=O)=O)cc4)ccc32)CC1 | 63 nM | – | –
CC(C)OC(=O)N1CCC(n2ncc3cc(-c4cc(F)c(C(=O)N(C)C)cc4F)ncc32)CC1 | 46 nM | – | –
CC(C)OC(=O)N1CCC(n2ncc3cc(Oc4ccc(S(C)(=O)=O)cc4)ncc32)CC1 | 177 nM | – | –
CC(C)OC(=O)N1CCC(n2ncc3cc(-c4ccc(C(N)=O)cc4F)ncc32)CC1 | 97 nM | – | –
CC(C)OC(=O)N1CCC(n2ncc3cc(-c4cc(F)c(C(=O)NCCO)cc4F)ncc32)CC1 | 92 nM | – | –
CC(C)OC(=O)N1CCC(n2ncc3cc(Oc4cccc(S(C)(=O)=O)c4)ncc32)CC1 | 266 nM | – | –
CC(C)OC(=O)N1CCC(n2ncc3cc(-c4cc(F)c(C(N)=O)cc4F)ncc32)CC1 | 52 nM | – | –
CC(C)CCN1CCC(n2ncc3cc(-c4ccc(S(C)(=O)=O)cc4)ncc32)CC1 | 220 nM | – | –
CC(C)OC(=O)N1CCC(n2ncc3cc(-c4ccc(S(C)(=O)=O)cc4)ncc32)CC1 | 42 nM | 24.1% | solubility thermodynamic [3]: 0.67 µg/mL (≈ 1.51 µM)

Now those with a lower EC50 [1], led by results:

EC50 [1] | metabolised at 0.25 h [2] | SMILES | also measured
31 nM | – | CC(C)(C)OC(=O)N1CCC(n2ncc3cc(-c4ccc(S(C)(=O)=O)cc4)ccc32)CC1 | –
30 nM | 44.1% | Cc1ccc(N2CCC(n3ncc4cc(-c5ccc(S(C)(=O)=O)cc5)ncc43)CC2)nc1 | –
27 nM | – | CC(C)OC(=O)N1CCC(n2ncc3cc(-c4ccc(S(C)(=O)=O)cc4F)ncc32)CC1 | –
23 nM | 3.9% | CC(C)(OC(=O)N1CCC(n2ncc3cc(-c4ccc(S(C)(=O)=O)cc4)ncc32)CC1)C(F)F | –
20 nM | – | CC(C)(C)OC(=O)N1CCC(n2ncc3cc(-c4ccc(S(C)(=O)=O)cc4)ncc32)CC1 | –
15 nM | 35.8% | CCc1cnc(N2CCC(n3ncc4cc(-c5cc(F)c(C(=O)NCCO)cc5F)ncc43)CC2)nc1 | solubility thermodynamic [3]: 0.69 µg/mL (≈ 1.36 µM)
14 nM | – | CCCNC(=O)c1cc(F)c(-c2cc3cnn(C4CCN(C(=O)OC(C)C)CC4)c3cn2)cc1F | –
13 nM | 20.3% | CCc1cnc(N2CCC(n3ncc4cc(-c5ccc(S(C)(=O)=O)cc5)ncc43)CC2)nc1 | –
11 nM | 79.8% | CC(C)COC(=O)N1CCC(n2ncc3cc(-c4ccc(S(C)(=O)=O)cc4)ncc32)CC1 | –
10 nM | – | CCNC(=O)c1cc(F)c(-c2cc3cnn(C4CCN(C(=O)OC(C)C)CC4)c3cn2)cc1F | –
10 nM | 2.1% | CC(C)(OC(=O)N1CCC(n2ncc3cc(-c4ccc(S(C)(=O)=O)cc4F)ncc32)CC1)C(F)F | solubility thermodynamic [3]: < 0.06 µg/mL
4 nM | 14.3% | CCc1cnc(N2CCC(n3ncc4cc(-c5ccc(S(C)(=O)=O)cc5F)ncc43)CC2)nc1 | half-life [4]: 37 min; bioavailability [5]: 12.6%; Papp [6]: 112 ×10⁻⁶ cm/s; AUC(0-inf) [7]: 1930 ng·h/mL; solubility thermodynamic [3]: 0.34 µg/mL (≈ 0.707 µM); clearance [8]: 12.7 mL/min/kg; Vd [9]: 0.537 L/kg
